Active and inactive are the calls of the source. No cut-off for these calls is given here.
Columns and labels:
[1] = Drug metabolism assessed as selenocysteine reactivity at 20 uM incubated for 1 hr measured every 5 mins for 1 hr by sel-green probe based fluorescence assay; assay type: physicochemical
How it was run: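 Reduced L-selenocysteine (20 μM) reacted with Sel-green probe (20 μM) with test compound at 20 μM; DMSO-only control.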

[2] = biological target: T1, Thioredoxin reductase 1, cytoplasmic (Rattus norvegicus) (UniProt O89049); assay: Inhibition of NADPH-reduced recombinant rat TrxR1 expressed in Escherichia coli harboring gor mutant assessed as suppression of DTNB reduction at 5 uM pretreated for 1 hr followed by DTNB addition measured every 5 mins for 1 hr
T1 sequence (whole entry): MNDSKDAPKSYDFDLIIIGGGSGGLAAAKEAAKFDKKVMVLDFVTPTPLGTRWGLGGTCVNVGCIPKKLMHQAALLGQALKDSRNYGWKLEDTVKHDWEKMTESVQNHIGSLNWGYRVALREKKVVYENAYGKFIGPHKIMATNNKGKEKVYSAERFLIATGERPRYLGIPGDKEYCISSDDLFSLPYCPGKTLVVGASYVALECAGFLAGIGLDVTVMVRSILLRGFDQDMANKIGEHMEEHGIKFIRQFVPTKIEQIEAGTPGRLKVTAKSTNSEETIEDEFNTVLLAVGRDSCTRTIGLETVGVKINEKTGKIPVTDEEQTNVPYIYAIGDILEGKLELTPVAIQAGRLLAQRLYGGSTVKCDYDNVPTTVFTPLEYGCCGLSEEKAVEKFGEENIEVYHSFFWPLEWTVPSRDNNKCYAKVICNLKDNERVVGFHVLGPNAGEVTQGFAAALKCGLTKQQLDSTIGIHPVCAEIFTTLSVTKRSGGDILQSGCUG
How it was run: (§1)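 Rat recombinant TrxR-1 (5.6 nM), prereduced, with DTNB (2 mM) and compound 0–5000 nM. Compound was either preincubated 1 h with enzyme before substrate or added at the same time as DTNB. Read-out was initial rates of DTNB reduction relative to no-compound control, giving IC50 (± error).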

[3] = biological target: T2, Thioredoxin reductase 1, cytoplasmic (Rattus norvegicus, UniProt O89049); assay: (§2) Inhibition of NADPH-reduced recombinant rat TrxR1 expressed in Escherichia coli harboring gor mutant assessed as suppression of insulin reduction using Trx as substrate pretreated for 30 mins followed by Trx addition for 30 mins and subsequent eosin-labelled bovine insulin addition measured every 5 mins for 1 hr by fluorescence assay
[4] = biological target: T1, Thioredoxin reductase 1, cytoplasmic (Rattus norvegicus); assay: as §2
[5] = biological target: T1, Thioredoxin reductase 1, cytoplasmic (Rattus norvegicus); assay: Inhibition of NADPH-reduced recombinant rat TrxR1 expressed in Escherichia coli harboring gor mutant assessed as suppression of DTNB reduction at 5 uM incubated for 1 hr in presence of DTNB measured every 5 mins for 1 hr; how it was run: as §1
[6] = biological target: T2, Thioredoxin reductase 1, cytoplasmic; assay: Inhibition of NADPH-reduced recombinant rat TrxR1 expressed in Escherichia coli harboring gor mutant assessed as suppression of DTNB reduction pretreated for 1 hr followed by DTNB addition measured every 5 mins for 1 hr; how it was run: as §1
[7] = biological target: T2, Thioredoxin reductase 1, cytoplasmic; assay: Inhibition of NADPH-reduced recombinant rat TrxR1 expressed in Escherichia coli harboring gor mutant assessed as suppression of DTNB reduction incubated for 1 hr in presence of DTNB measured every 5 mins for 1 hr; how it was run: as §1
[8] = biological target: T1, Thioredoxin reductase 1, cytoplasmic (Rattus norvegicus); assay: Induction of recombinant rat TrxR1 NADPH oxidase activity expressed in Escherichia coli harboring gor mutant assessed as superoxide generation by measuring cytochrome C reduction at 62.5 uM measured in presence of SOD
How it was run: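 TrxR-1 (100 nM) incubated with compound (62.5 μM), with and without SOD (6 units/well); reduction of cytochrome C (100 μM) followed over time; DMSO-only control.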

[9] = biological target: T1, Thioredoxin reductase 1, cytoplasmic (Rattus norvegicus); assay: Irreversible inhibition of NADPH-reduced recombinant rat TrxR1 expressed in Escherichia coli harboring gor mutant assessed as suppression of DTNB reduction at 2 uM pretreated for 1 hr followed by NADPH addition for 30 mins and subsequent DTNB addition measured every 5 mins for 1 hr
[10] = biological target: T1, Thioredoxin reductase 1, cytoplasmic (Rattus norvegicus); assay: Inhibition of oxidized recombinant rat TrxR1 expressed in Escherichia coli harboring gor mutant assessed as suppression of DTNB reduction at 2 uM pretreated for 30 mins followed by NADPH addition for 30 mins and subsequent DTNB addition measured every 5 mins for 1 hr
[11] = biological target: T1, Thioredoxin reductase 1, cytoplasmic (Rattus norvegicus); assay: Time-dependent inhibition of NADPH-reduced recombinant rat TrxR1 expressed in Escherichia coli harboring gor mutant assessed as suppression of DTNB reduction at 1 uM measured every 5 mins for 1 hr

Row | Drug metabolism [1] | inhibition [2] | IC50 [3] [µM] | inhibition [4] | inhibition [5] | IC50 [6] [µM] | IC50 [7] [µM] | Activity [8] | inhibition [9] | inhibition [10] | TDI [11] | Structure (SMILES)
1 | Metabolite_Notdetected |  |  |  |  |  |  |  |  |  |  | CCCCC(C)/C=C(C)/C=C(\C)C(=O)Nc1cc(/C=C/C=C/C=C/C(=O)NC2=C(O)CCC2=O)c(O)cc1O (configuration not stated)
2 | Metabolite_Detected | Active | 0.572 | Dose-dependent effect | Active | 0.272 | 1.59 | inactive | Active | inactive | Active | CCCC[C@@H](C)/C=C(C)/C=C(\C)C(=O)NC1=C[C@@](O)(/C=C/C=C/C=C/C(=O)NC2=C(O)CCC2=O)[C@@H]2O[C@@H]2C1=O [MANUMYCIN A]
